Tests used:
[1] = target: MAP kinase-interacting serine/threonine-protein kinase 1 (Homo sapiens) (UniProt Q9BUB5); assay: Binding affinity to wild-type human full length MKNK1 (M1 to L424 residues) expressed in HEK293 cells at 1 uM by Kinomescan method relative to control; assay type: cell-based
Outline: (§1)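 Run as one kinome-wide competition binding panel with each compound at a single fixed concentration. Results were plotted as a kinome-wide selectivity map.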

[2] = tested on: Phosphatidylinositol 4,5-bisphosphate 3-kinase catalytic subunit alpha isoform (Homo sapiens), P42336 [C420R]; assay: Binding affinity to human partial length PIK3CA C420R mutant (R108 to N1068 residues) expressed in HEK293 cells at 1 uM by Kinomescan method relative to control; assay type: cell-based
[3] = target: Non-receptor tyrosine-protein kinase TYK2 (Homo sapiens) (UniProt P29597); assay: Binding affinity to wild-type human partial length TYK2 JH1 catalytic domain (V877 to C1187 residues) expressed in HEK293 cells at 1 uM by Kinomescan method relative to control; assay type: cell-based
[4] = target: Cyclin-dependent kinase 3 (Homo sapiens) (UniProt Q00526); assay: Binding affinity to wild-type human full length CDK3 (M1 to H305 residues) expressed in Escherichia coli BL21 at 1 uM by Kinomescan method relative to control; outline: as §1
[5] = target: Mitogen-activated protein kinase kinase kinase 2 (Homo sapiens) (UniProt Q9Y2U5); assay: Binding affinity to wild-type human partial length MAP3K2 (S315 to H619 residues) expressed in HEK293 cells at 1 uM by Kinomescan method relative to control; assay type: cell-based
[6] = target: Mitogen-activated protein kinase 8 (Homo sapiens) (UniProt P45983); assay: Binding affinity to wild-type human full length JNK1 (M1 to Q384 residues) expressed in HEK293 cells at 1 uM by Kinomescan method relative to control; assay type: cell-based; outline: as §1
[7] = target: Serine/threonine-protein kinase D3 (Homo sapiens) (UniProt O94806); assay: Binding affinity to wild-type human partial length PRKD3 (S543 to E863 residues) expressed in Escherichia coli BL21 at 1 uM by Kinomescan method relative to control
[8] = target: Macrophage colony-stimulating factor 1 receptor (Homo sapiens) (UniProt P07333); assay: Binding affinity to wild-type human partial length CSF1R (I564 to S939 residues) expressed in Escherichia coli BL21 at 1 uM by Kinomescan method relative to control
[9] = target: Peripheral plasma membrane protein CASK (Homo sapiens) (UniProt O14936); assay: Binding affinity to wild-type human partial length CASK (M1 to H315 residues) expressed in HEK293 cells at 1 uM by Kinomescan method relative to control; assay type: cell-based
[10] = target: Mitogen-activated protein kinase 11 (Homo sapiens) (UniProt Q15759); assay: Binding affinity to wild-type human full length p38-beta (M1 to Q364 residues) expressed in Escherichia coli BL21 at 1 uM by Kinomescan method relative to control
Outline: (§2)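 Kinome-wide competition binding panel run by an outside provider, with each compound tested at a single concentration. Activity is read against the kinase panel.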

[11] = target: Tyrosine-protein kinase Fyn (Homo sapiens) (UniProt P06241); assay: Binding affinity to wild-type human partial length FYN (T243 to L534 residues) expressed in Escherichia coli BL21 at 1 uM by Kinomescan method relative to control
[12] = target: Ephrin type-B receptor 2 (Homo sapiens) (UniProt P29323); assay: Binding affinity to wild-type human partial length EPHB2 (I597 to L902 residues) expressed in Escherichia coli BL21 at 1 uM by Kinomescan method relative to control
[13] = target: Serine/threonine-protein kinase PAK 6 (Homo sapiens) (UniProt Q9NQU5); assay: Binding affinity to wild-type human partial length PAK6 (N298 to C681 residues) expressed in Escherichia coli BL21 at 1 uM by Kinomescan method relative to control
[14] = target: Casein kinase I isoform delta (Homo sapiens) (UniProt P48730); assay: Binding affinity to wild-type human full length CSNK1D (M1 to K409 residues) expressed in Escherichia coli BL21 at 1 uM by Kinomescan method relative to control; outline: as §1
[15] = target: Serine/threonine-protein kinase Nek4 (Homo sapiens) (UniProt P51957); assay: Binding affinity to wild-type human full length NEK4 (M1 to F841 residues) expressed in HEK293 cells at 1 uM by Kinomescan method relative to control; assay type: cell-based; outline: as §2
[16] = tested on: Receptor-type tyrosine-protein kinase FLT3 (Homo sapiens), P36888 [UNDEFINED MUTATION]; assay: Binding affinity to human partial length FLT3 ITD/D835V double mutant expressed in Escherichia coli BL21 at 1 uM by Kinomescan method relative to control
[17] = target: Serine/threonine-protein kinase 26 (Homo sapiens) (UniProt Q9P289); assay: Binding affinity to wild-type human full length MST4 (M1 to P416 residues) expressed in HEK293 cells at 1 uM by Kinomescan method relative to control; assay type: cell-based; outline: as §1
[18] = target: Myosin-IIIb (Homo sapiens) (UniProt Q8WXR4); assay: Binding affinity to wild-type human partial length MYO3B (M1 to D357 residues) expressed in Escherichia coli BL21 at 1 uM by Kinomescan method relative to control
[19] = target: TRAF2 and NCK-interacting protein kinase (Homo sapiens) (UniProt Q9UKE5); assay: Binding affinity to wild-type human partial length TNIK (D4 to K311 residues) expressed in Escherichia coli BL21 at 1 uM by Kinomescan method relative to control
[20] = target: Maternal embryonic leucine zipper kinase (Homo sapiens) (UniProt Q14680); assay: Binding affinity to wild-type human full length MELK (M1 to V651 residues) expressed in Escherichia coli BL21 at 1 uM by Kinomescan method relative to control; outline: as §1
[21] = tested on: Epidermal growth factor receptor (Homo sapiens), P00533 [G719C]; assay: Binding affinity to human partial length EGFR G719C mutant (R669 to V1011 residues) expressed in Escherichia coli BL21 at 1 uM by Kinomescan method relative to control
[22] = target: Bone morphogenetic protein receptor type-1A (Homo sapiens) (UniProt P36894); assay: Binding affinity to wild-type human partial length BMPR1A (Q214 to I532 residues) expressed in Escherichia coli BL21 at 1 uM by Kinomescan method relative to control
[23] = tested on: Mast/stem cell growth factor receptor Kit (Homo sapiens), P10721 [L576P]; assay: Binding affinity to human partial length KIT L576P mutant (Y545 to D952 residues) expressed in Escherichia coli BL21 at 1 uM by Kinomescan method relative to control
[24] = target: Serine/threonine-protein kinase Nek6 (Homo sapiens) (UniProt Q9HC98); assay: Binding affinity to wild-type human full length NEK6 (M8 to T313 residues) expressed in Escherichia coli BL21 at 1 uM by Kinomescan method relative to control; outline: as §2
[25] = target: Calcium/calmodulin-dependent protein kinase type II subunit beta (Homo sapiens) (UniProt Q13554); assay: Binding affinity to wild-type human partial length CAMK2B (M1 to Q380 residues) expressed in Escherichia coli BL21 at 1 uM by Kinomescan method relative to control

Sequence of Tyrosine-protein kinase Fyn (Homo sapiens) (P06241 2-537 limits assumed): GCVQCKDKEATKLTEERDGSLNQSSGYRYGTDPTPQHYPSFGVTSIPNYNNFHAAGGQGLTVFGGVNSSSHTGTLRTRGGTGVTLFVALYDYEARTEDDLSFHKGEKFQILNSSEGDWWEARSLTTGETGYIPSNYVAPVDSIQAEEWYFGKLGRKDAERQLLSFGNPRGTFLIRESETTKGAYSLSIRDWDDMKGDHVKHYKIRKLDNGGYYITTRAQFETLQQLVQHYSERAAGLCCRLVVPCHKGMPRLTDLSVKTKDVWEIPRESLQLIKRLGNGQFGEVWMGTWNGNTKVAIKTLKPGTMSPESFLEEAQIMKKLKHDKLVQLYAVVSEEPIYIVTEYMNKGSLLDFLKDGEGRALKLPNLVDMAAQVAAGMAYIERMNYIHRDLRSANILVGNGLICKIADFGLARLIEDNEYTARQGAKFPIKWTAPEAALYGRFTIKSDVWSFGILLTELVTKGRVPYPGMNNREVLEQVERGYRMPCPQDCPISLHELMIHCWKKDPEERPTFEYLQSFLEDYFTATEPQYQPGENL
Sequence of Macrophage colony-stimulating factor 1 receptor (Homo sapiens) (P07333 whole entry, the tested form may be a part): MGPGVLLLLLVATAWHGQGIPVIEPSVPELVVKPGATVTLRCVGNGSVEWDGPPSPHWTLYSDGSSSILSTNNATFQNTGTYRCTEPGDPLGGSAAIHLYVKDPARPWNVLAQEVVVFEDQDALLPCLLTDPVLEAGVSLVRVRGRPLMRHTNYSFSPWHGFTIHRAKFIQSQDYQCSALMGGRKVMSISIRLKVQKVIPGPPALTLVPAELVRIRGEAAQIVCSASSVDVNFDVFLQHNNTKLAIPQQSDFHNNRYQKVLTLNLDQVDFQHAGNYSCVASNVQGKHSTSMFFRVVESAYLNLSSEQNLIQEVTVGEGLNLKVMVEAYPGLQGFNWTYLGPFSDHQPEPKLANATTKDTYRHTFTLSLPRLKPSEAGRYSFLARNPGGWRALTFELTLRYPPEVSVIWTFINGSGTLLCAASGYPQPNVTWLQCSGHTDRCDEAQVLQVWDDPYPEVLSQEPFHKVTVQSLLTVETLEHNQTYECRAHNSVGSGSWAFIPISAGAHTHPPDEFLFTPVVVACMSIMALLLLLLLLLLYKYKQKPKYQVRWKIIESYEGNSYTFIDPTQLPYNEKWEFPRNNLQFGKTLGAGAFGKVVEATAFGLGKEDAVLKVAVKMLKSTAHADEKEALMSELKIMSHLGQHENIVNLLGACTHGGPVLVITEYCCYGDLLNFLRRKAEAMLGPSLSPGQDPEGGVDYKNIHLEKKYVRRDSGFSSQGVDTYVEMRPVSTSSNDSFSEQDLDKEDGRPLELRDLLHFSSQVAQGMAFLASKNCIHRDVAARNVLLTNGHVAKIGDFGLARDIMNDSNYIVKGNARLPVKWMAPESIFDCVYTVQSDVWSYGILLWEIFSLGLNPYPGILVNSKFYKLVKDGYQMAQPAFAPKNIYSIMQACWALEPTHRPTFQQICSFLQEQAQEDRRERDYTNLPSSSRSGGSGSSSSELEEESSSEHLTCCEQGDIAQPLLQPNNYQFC
Sequence of Serine/threonine-protein kinase Nek6 (Homo sapiens) (Q9HC98 whole entry, the tested form may be a part): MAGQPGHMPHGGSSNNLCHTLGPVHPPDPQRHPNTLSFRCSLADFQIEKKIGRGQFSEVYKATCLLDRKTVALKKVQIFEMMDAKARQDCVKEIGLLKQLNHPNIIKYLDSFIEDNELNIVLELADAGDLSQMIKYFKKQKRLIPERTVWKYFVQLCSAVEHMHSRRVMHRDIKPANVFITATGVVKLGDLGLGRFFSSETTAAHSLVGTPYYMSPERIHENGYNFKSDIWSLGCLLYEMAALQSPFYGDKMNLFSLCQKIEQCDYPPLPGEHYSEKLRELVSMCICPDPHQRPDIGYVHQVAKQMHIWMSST
Sequence of Ephrin type-B receptor 2 (Homo sapiens) (P29323 whole entry, the tested form may be a part): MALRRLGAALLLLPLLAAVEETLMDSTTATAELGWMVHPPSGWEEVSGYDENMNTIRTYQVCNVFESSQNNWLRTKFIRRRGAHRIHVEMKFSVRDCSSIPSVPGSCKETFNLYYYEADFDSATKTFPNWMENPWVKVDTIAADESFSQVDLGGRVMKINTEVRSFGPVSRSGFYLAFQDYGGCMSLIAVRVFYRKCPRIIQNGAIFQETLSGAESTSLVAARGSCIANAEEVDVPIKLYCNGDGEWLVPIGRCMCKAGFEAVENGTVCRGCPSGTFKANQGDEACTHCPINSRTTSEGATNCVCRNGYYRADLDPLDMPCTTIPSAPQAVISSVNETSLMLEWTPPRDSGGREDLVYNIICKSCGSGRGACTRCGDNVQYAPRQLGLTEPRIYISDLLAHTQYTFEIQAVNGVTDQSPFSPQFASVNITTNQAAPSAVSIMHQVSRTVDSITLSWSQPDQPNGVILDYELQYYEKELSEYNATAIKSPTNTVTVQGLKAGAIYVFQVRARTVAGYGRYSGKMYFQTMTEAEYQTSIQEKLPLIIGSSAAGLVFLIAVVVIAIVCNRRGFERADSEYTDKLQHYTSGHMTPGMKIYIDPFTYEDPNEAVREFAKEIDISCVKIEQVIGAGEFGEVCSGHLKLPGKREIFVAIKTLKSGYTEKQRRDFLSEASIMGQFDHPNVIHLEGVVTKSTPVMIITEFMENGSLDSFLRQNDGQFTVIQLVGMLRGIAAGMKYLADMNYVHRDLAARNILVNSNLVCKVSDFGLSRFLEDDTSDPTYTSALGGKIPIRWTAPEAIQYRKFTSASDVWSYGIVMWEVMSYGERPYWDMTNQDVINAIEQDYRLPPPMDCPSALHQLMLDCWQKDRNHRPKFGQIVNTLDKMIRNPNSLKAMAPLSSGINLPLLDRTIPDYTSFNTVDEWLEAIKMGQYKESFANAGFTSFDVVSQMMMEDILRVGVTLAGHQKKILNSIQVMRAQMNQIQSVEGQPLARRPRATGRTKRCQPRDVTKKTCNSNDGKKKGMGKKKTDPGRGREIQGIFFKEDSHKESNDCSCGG
Sequence of Maternal embryonic leucine zipper kinase (Homo sapiens) (Q14680 whole entry, looked up, the tested form may be a part): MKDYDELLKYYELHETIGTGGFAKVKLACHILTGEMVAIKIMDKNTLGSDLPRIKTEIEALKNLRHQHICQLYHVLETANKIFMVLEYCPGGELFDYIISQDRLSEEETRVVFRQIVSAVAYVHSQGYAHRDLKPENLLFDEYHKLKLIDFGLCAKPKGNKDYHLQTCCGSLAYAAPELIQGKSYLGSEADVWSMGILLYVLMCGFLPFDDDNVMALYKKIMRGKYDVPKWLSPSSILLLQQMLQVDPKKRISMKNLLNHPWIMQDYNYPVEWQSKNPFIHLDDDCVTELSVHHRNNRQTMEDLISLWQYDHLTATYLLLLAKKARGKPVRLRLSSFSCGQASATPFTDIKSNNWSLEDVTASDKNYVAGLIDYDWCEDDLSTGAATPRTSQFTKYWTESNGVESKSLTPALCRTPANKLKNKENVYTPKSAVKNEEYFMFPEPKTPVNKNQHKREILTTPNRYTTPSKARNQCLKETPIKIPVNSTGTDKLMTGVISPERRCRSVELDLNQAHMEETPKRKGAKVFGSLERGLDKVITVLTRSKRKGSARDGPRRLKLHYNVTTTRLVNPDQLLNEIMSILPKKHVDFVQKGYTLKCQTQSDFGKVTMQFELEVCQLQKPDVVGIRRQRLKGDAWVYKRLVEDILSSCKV
Sequence of Serine/threonine-protein kinase D3 (Homo sapiens) (O94806 whole entry, the tested form may be a part): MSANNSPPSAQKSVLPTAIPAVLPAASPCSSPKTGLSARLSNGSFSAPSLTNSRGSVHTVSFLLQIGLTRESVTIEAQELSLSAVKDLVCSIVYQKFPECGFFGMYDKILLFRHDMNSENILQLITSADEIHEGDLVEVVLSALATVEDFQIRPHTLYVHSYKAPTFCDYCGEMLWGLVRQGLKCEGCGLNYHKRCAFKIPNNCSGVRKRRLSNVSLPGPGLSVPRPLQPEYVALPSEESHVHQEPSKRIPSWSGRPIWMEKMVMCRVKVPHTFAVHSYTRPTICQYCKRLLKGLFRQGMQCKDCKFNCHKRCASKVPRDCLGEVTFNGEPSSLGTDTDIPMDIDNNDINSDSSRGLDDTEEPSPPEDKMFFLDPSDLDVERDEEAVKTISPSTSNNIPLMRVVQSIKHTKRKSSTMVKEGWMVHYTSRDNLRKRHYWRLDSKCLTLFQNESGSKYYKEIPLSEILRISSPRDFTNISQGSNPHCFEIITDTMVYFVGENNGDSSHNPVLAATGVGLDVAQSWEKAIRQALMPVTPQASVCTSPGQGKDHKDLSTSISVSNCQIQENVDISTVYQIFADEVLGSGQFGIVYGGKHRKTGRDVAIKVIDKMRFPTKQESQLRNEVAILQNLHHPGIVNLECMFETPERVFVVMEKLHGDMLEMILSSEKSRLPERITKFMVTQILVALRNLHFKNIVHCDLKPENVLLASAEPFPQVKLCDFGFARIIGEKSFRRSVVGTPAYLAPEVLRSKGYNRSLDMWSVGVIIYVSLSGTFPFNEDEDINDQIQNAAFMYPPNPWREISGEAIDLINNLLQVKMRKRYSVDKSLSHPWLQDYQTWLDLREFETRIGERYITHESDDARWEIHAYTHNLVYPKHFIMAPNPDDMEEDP
Sequence of Bone morphogenetic protein receptor type-1A (Homo sapiens) (P36894 whole entry, the tested form may be a part): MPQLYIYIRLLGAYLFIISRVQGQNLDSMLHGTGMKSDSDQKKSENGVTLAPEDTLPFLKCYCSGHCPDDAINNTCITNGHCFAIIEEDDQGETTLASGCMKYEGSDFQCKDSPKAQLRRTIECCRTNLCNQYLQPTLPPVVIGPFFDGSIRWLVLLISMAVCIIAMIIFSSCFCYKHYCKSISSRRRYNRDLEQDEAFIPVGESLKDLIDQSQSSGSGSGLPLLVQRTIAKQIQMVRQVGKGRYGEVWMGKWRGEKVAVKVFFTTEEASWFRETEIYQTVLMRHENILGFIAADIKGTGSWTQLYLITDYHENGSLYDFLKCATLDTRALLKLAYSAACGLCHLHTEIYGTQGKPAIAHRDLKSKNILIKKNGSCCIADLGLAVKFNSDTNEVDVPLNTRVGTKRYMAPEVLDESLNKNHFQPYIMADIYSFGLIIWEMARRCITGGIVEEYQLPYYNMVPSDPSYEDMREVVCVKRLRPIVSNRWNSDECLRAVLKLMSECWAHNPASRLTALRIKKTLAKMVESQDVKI

SMILES	Activity [1]	Activity [2]	Activity [3]	Activity [4]	Activity [5]	Activity [6]	Activity [7]	Activity [8]	Activity [9]	Activity [10]	Activity [11]	Activity [12]	Activity [13]	Activity [14]	Activity [15]	Activity [16]	Activity [17]	Activity [18]	Activity [19]	Activity [20]	further results
CCC(=O)Nc1ccc(C(=O)Nc2ccc(Nc3ncc4c(n3)N(C)c3ccc(C)cc3C(=O)N4C)cc2)cc1	96%	89%	58%	95%	66%	75%	81%	87%	80%	100%	100%	93%	94%	95%	76%	100%	98%	100%	100%	78%	Activity [21]: 95%; Activity [22]: 100%; Activity [23]: 71%; Activity [24]: 96%; Activity [25]: 96%
C=CC(=O)Nc1ccc(C(=O)Nc2ccc(Nc3ncc4c(n3)N(C)c3ccc(C)cc3C(=O)N4C)cc2)cc1	95%	58%	73%	100%	85%	85%	90%	100%	97%	89%	81%	96%	91%	86%	86%	94%	100%	100%	100%	97%	Activity [21]: 99%; Activity [22]: 82%; Activity [23]: 85%; Activity [24]: 98%; Activity [25]: 100%

— ChEMBL document CHEMBL4184148 (Bioorg Med Chem Lett, 2017)
